Data: ChEMBL document CHEMBL1154871, “Synthesis of new spiroindolinones incorporating a benzothiazole moiety as antioxidant agents” (Eur J Med Chem, 2010)

Legend:
Type in all cases: functional
[1] = Antioxidant activity assessed as reduction of […]/ferricyanide complex after 20 mins by spectrophotometry
How it was run: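 Compounds (1.6–6.25 mM) mixed with 0.2 M phosphate buffer, pH 6.6, and 1% potassium ferricyanide, 20 min at 50 °C. Stopped with 1% TCA and centrifuged at 2790 g for 10 min. Supernatant plus water and 0.1% FeCl3 read at 700 nm. EC50 is the concentration giving absorbance 0.5. Mean ± SD of triplicates.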

[2] = Antioxidant activity assessed as trolox equivalent of ABTS free radical scavenging activity after 6 mins by […]
How it was run: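 ABTS radical cation solution was added to compounds (0.2–6.25 mM). Decrease in absorbance at 734 nm was read exactly 6 min after mixing, with ethanol blanks. A Trolox standard curve (final 0–20 µM in ethanol) gives TEAC, the mM Trolox equivalent to 1 mM compound. Run in triplicate.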

[3] = test system: Radical scavenging activity; assay: Antioxidant activity assessed as DPPH radical scavenging activity after 30 mins by spectrophotometry
How it was run: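 Test compounds (0.2–6.25 mM) dissolved in DMSO, added to 6×10^-5 M methanolic DPPH. Mixture held 30 min at room temperature in the dark, then absorbance read at 517 nm against methanol. Scavenging % = [1 − A_sample/A_control] × 100, with a negative control lacking sample. Triplicates averaged; EC50 taken from dose–response.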

[4] = Antioxidant activity assessed as inhibition of Fe(3+)/ascorbate-induced lipid peroxidation in liposomes after 1 hr by TBARS assay
How it was run: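 Lecithin liposomes were sonicated in 10 mmol/L phosphate buffer, pH 7.4. Final mix: 3.08 mg liposome/mL, 123.2 µmol FeCl3, 123.2 µmol ascorbic acid, test compound 0.025–0.4 mM. Incubated 1 h at 37 °C. MDA measured by TBA reaction; n-butanol layer read at 532 nm against a lecithin-free blank. EC50 is the concentration reducing TBARS to 50% of control.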

SNB-75 = assay: Growth inhibition in human SNB75 cells assessed as viable cells at 10 uM after 48 hrs by sulforhodamine B assay; settings: SNB-75, 48 h, read-out: Activity
U-251 = assay: Growth inhibition in human U251 cells assessed as viable cells at 10 uM after 48 hrs by sulforhodamine B assay; settings: U-251, 48 h, read-out: Activity
How it was run: (§1)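 NCI 60-line screen, single dose 10^-5 M, 48 h continuous exposure. Cells grown in RPMI 1640 with 5% FBS and 2 mM L-glutamine, plated at 5000–40,000 cells/well and preincubated 24 h at 37 °C, 5% CO2. Drug stocks in DMSO. Endpoint: TCA fixation, SRB staining, absorbance at 515 nm. Growth % relative to untreated controls and time-zero plates.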

SNB-19 = assay: Growth inhibition in human SNB19 cells assessed as viable cells at 10 uM after 48 hrs by sulforhodamine B assay; settings: SNB-19, 48 h, read-out: Activity
SF-539 = assay: Growth inhibition in human SF539 cells assessed as viable cells at 10 uM after 48 hrs by sulforhodamine B assay; settings: SF-539, 48 h, read-out: Activity
SF-268 = assay: Growth inhibition in human SF268 cells assessed as viable cells at 10 uM after 48 hrs by sulforhodamine B assay; settings: SF-268, 48 h, read-out: Activity
OVCAR-8 = assay: Growth inhibition in human OVCAR8 cells assessed as viable cells at 10 uM after 48 hrs by sulforhodamine B assay; settings: OVCAR-8, 48 h, read-out: Activity
OVCAR-4 = assay: Growth inhibition in human OVCAR4 cells assessed as viable cells at 10 uM after 48 hrs by sulforhodamine B assay; settings: OVCAR-4, 48 h, read-out: Activity
M14 = assay: Growth inhibition in human M14 cells assessed as viable cells at 10 uM after 48 hrs by sulforhodamine B assay; settings: M14, 48 h, read-out: Activity; how it was run: as §1
UACC-62 = assay: Growth inhibition in human UACC62 cells assessed as viable cells at 10 uM after 48 hrs by sulforhodamine B assay; settings: UACC-62, 48 h, read-out: Activity
DU-145 = assay: Growth inhibition in human DU145 cells assessed as viable cells at 10 uM after 48 hrs by sulforhodamine B assay; settings: DU-145, 48 h, read-out: Activity; how it was run: as §1
LOX IMVI = assay: Growth inhibition in human LOXIMVI cells assessed as viable cells at 10 uM after 48 hrs by sulforhodamine B assay; settings: read-out: Activity
SK-OV-3 = assay: Growth inhibition in human SKOV3 cells assessed as viable cells at 10 uM after 48 hrs by sulforhodamine B assay; settings: SK-OV-3, 48 h, read-out: Activity; how it was run: as §1
MDA-MB-231 = assay: Growth inhibition in human MDA-MB-231/ATCC cells assessed as viable cells at 10 uM after 48 hrs by sulforhodamine B assay; settings: MDA-MB-231, 48 h, read-out: Activity; how it was run: as §1
UO-31 = assay: Growth inhibition in human UO31 cells assessed as viable cells at 10 uM after 48 hrs by sulforhodamine B assay; settings: UO-31, 48 h, read-out: Activity; how it was run: as §1
786-0 = assay: Growth inhibition in human 786-0 cells assessed as viable cells at 10 uM after 48 hrs by sulforhodamine B assay; settings: 786-0, 48 h, read-out: Activity; how it was run: as §1
[5] = Growth inhibition in human Hs 578T cells assessed as viable cells at 10 uM after 48 hrs by sulforhodamine B assay; settings: read-out: Activity; how it was run: as §1
SK-MEL-28 = assay: Growth inhibition in human SK-MEL-28 cells assessed as viable cells at 10 uM after 48 hrs by sulforhodamine B assay; settings: SK-MEL-28, 48 h, read-out: Activity; how it was run: as §1
MCF7 = assay: Growth inhibition in human MCF7 cells assessed as viable cells at 10 uM after 48 hrs by sulforhodamine B assay; settings: MCF7, 48 h, read-out: Activity; how it was run: as §1
NCI/ADR-RES = assay: Growth inhibition in human NCI/ADR-RES cells assessed as viable cells at 10 uM after 48 hrs by sulforhodamine B assay; settings: read-out: Activity; how it was run: as §1
CAKI-1 = assay: Growth inhibition in human Caki1 cells assessed as viable cells at 10 uM after 48 hrs by sulforhodamine B assay; settings: CAKI-1, 48 h, read-out: Activity; how it was run: as §1
OVCAR-5 = assay: Growth inhibition in human OVCAR5 cells assessed as viable cells at 10 uM after 48 hrs by sulforhodamine B assay; settings: OVCAR-5, 48 h, read-out: Activity
IGROV-1 = assay: Growth inhibition in human IGROV1 cells assessed as viable cells at 10 uM after 48 hrs by sulforhodamine B assay; settings: IGROV-1, 48 h, read-out: Activity
MDA-MB-435 = assay: Growth inhibition in human MDA-MB-435 cells assessed as viable cells at 10 uM after 48 hrs by sulforhodamine B assay; settings: MDA-MB-435, 48 h, read-out: Activity
UACC-257 = assay: Growth inhibition in human UACC257 cells assessed as viable cells at 10 uM after 48 hrs by sulforhodamine B assay; settings: UACC-257, 48 h, read-out: Activity
ACHN = assay: Growth inhibition in human ACHN cells assessed as viable cells at 10 uM after 48 hrs by sulforhodamine B assay; settings: read-out: Activity; how it was run: as §1
SK-MEL-2 = assay: Growth inhibition in human SK-MEL-2 cells assessed as viable cells at 10 uM after 48 hrs by sulforhodamine B assay; settings: SK-MEL-2, 48 h, read-out: Activity
BT-549 = assay: Growth inhibition in human BT549 cells assessed as viable cells at 10 uM after 48 hrs by sulforhodamine B assay; settings: BT-549, 48 h, read-out: Activity; how it was run: as §1
A498 = assay: Growth inhibition in human A498 cells assessed as viable cells at 10 uM after 48 hrs by sulforhodamine B assay; settings: A498, 48 h, read-out: Activity; how it was run: as §1
TK-10 = assay: Growth inhibition in human TK10 cells assessed as viable cells at 10 uM after 48 hrs by sulforhodamine B assay; settings: TK-10, 48 h, read-out: Activity; how it was run: as §1
Malme-3M = assay: Growth inhibition in human MALME-3M cells assessed as viable cells at 10 uM after 48 hrs by sulforhodamine B assay; settings: read-out: Activity
SF-295 = assay: Growth inhibition in human SF295 cells assessed as viable cells at 10 uM after 48 hrs by sulforhodamine B assay; settings: SF-295, 48 h, read-out: Activity
T47D = assay: Growth inhibition in human T47D cells assessed as viable cells at 10 uM after 48 hrs by sulforhodamine B assay; settings: read-out: Activity
MDA-MB-468 = assay: Growth inhibition in human MDA-MB-468 cells assessed as viable cells at 10 uM after 48 hrs by sulforhodamine B assay; settings: MDA-MB-468, 48 h, read-out: Activity; how it was run: as §1
OVCAR-3 = assay: Growth inhibition in human OVCAR-3 cells assessed as viable cells at 10 uM after 48 hrs by sulforhodamine B assay; settings: OVCAR-3, 48 h, read-out: Activity
PC-3 = assay: Growth inhibition in human PC3 cells assessed as viable cells at 10 uM after 48 hrs by sulforhodamine B assay; settings: PC-3, 48 h, read-out: Activity; how it was run: as §1
SN12C = assay: Growth inhibition in human SN12C cells assessed as viable cells at 10 uM after 48 hrs by sulforhodamine B assay; settings: read-out: Activity; how it was run: as §1
SK-MEL-5 = assay: Growth inhibition in human SK-MEL-5 cells assessed as viable cells at 10 uM after 48 hrs by sulforhodamine B assay; settings: SK-MEL-5, 48 h, read-out: Activity

Cc1ccc2c(c1)C1(Nc3ccccc3S1)C(=O)N2 (stereo unspecified)
EC50 [1]: 1.36 mM | EC50 [2]: 1.02 mM | EC50 [3]: 1.3 mM | EC50 [4]: 0.041 mM

O=C1Nc2ccc(Cl)cc2C12Nc1ccccc1S2 (stereo unspecified)
EC50 [1]: 0.51 mM | EC50 [2]: 1.03 mM | viability at 10 µM (SNB-75): 55.8% | viability at 10 µM (U-251): 98.5% | viability at 10 µM (SNB-19): 107% | viability at 10 µM (SF-539): 97.4% | EC50 [3]: 1.78 mM | EC50 [4]: 0.049 mM | viability at 10 µM (SF-268): 83.2%

O=C1Nc2ccc([N+](=O)[O-])cc2C12Nc1ccccc1S2 (stereo unspecified)
EC50 [1]: 0.8 mM | EC50 [2]: 1.63 mM | EC50 [3]: 1.3 mM | EC50 [4]: 0.087 mM

Cc1ccc2c(c1)C1(Nc3ccccc3S1)C(=O)N2C (stereo unspecified)
EC50 [1]: 0.7 mM | EC50 [2]: 0.98 mM | EC50 [3]: 0.98 mM | EC50 [4]: 0.034 mM

CN1C(=O)C2(Nc3ccccc3S2)c2cc(OC(F)(F)F)ccc21 (stereo unspecified)
viability at 10 µM (OVCAR-8): 99.1% | viability at 10 µM (OVCAR-4): 73.4% | viability at 10 µM (M14): 102% | viability at 10 µM (UACC-62): 80.4% | viability at 10 µM (DU-145): 107% | viability at 10 µM (LOX IMVI): 98.6% | EC50 [1]: 4.94 mM | viability at 10 µM (SK-OV-3): 102% | viability at 10 µM (MDA-MB-231): 96.2% | viability at 10 µM (UO-31): 58.3% | viability at 10 µM (786-0): 108% | viability at 10 µM [5]: 92.4% | EC50 [2]: 1.37 mM | viability at 10 µM (SK-MEL-28): 103% | viability at 10 µM (MCF7): 82.8% | viability at 10 µM (NCI/ADR-RES): 100% | viability at 10 µM (CAKI-1): 96.8% | viability at 10 µM (OVCAR-5): 121% | viability at 10 µM (IGROV-1): 86.2% | viability at 10 µM (MDA-MB-435): 100% | viability at 10 µM (UACC-257): 102% | viability at 10 µM (ACHN): 80.9% | viability at 10 µM (SK-MEL-2): 101% | viability at 10 µM (SNB-75): 55.3% | viability at 10 µM (U-251): 88.4% | viability at 10 µM (BT-549): 108% | viability at 10 µM (A498): 108% | viability at 10 µM (TK-10): 105% | viability at 10 µM (SNB-19): 92.4% | viability at 10 µM (SF-539): 116% | viability at 10 µM (Malme-3M): 98.5% | viability at 10 µM (SF-295): 102% | EC50 [3]: 1.62 mM | viability at 10 µM (T47D): 60% | viability at 10 µM (MDA-MB-468): 112% | viability at 10 µM (OVCAR-3): 103% | viability at 10 µM (PC-3): 84.6% | viability at 10 µM (SN12C): 105% | EC50 [4]: 0.084 mM | viability at 10 µM (SF-268): 97.7% | viability at 10 µM (SK-MEL-5): 99.7%

CN1C(=O)C2(Nc3ccccc3S2)c2cc(Cl)ccc21 (stereo unspecified)
EC50 [1]: 4.02 mM | EC50 [2]: 1.14 mM | EC50 [3]: 1.24 mM | EC50 [4]: 0.075 mM

CN1C(=O)C2(Nc3ccccc3S2)c2cc(Br)ccc21 (stereo unspecified)
EC50 [1]: 4.22 mM | EC50 [2]: 1.04 mM | EC50 [3]: 1.01 mM | EC50 [4]: 0.034 mM

CN1C(=O)C2(Nc3ccccc3S2)c2cc([N+](=O)[O-])ccc21 (stereo unspecified)
EC50 [1]: 5.14 mM | EC50 [2]: 1.34 mM | EC50 [3]: 1.27 mM | EC50 [4]: 0.092 mM

Cc1c(C)c2c(c(C)c1O)CC[C@@](C)(CCC[C@H](C)CCC[C@H](C)CCCC(C)C)O2 [ALPHA-TOCOPHEROL]
EC50 [1]: 1.95 mM | EC50 [2]: 1.2 mM | EC50 [3]: 0.35 mM | EC50 [4]: 0.153 mM

O=C1O[C@H]([C@@H](O)CO)C(O)=C1O [ASCORBIC ACID]
EC50 [1]: 0.65 mM | EC50 [2]: 1.2 mM | EC50 [3]: 0.36 mM
